Screening results (PubChem)
Calb biofilm kill – mixtures killing C. albicans biofilm | C. albicans biofilm persisters + clotrimazole, fluorescence viability; primary screen in compound mixtures of four per well | inhibition, % at 7.6 µM | AID 1242 | 120,000 compounds, 0.02% hits;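 active = inhibition above 30.3% in the primary screen of four-compound pools, then above 30% when the compound was retested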;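 note: compounds exposed to preformed 24 h biofilms for 48 h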
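Test system: C. albicans biofilms. Buffer or medium: RPMI/MOPS medium, pH 7.0. Timing: 48 h compound exposure at 37 °C. Technique: Alamar Blue fluorescence. Evaluation: percent inhibition of biofilm viability.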
TNAP inh no acc – TNAP (human) inhibition, acceptor-free conditions; P05186; purified TNAP, CDP-star luminescence, 30 min; inhibition, % at 20 µM; 200,000 compounds, 0.26% hits;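 active = tissue-nonspecific alkaline phosphatase inhibition above about 50% at 20 µM in the single-dose screen, limit read from the data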
Target sequence (P05186 whole entry, looked up): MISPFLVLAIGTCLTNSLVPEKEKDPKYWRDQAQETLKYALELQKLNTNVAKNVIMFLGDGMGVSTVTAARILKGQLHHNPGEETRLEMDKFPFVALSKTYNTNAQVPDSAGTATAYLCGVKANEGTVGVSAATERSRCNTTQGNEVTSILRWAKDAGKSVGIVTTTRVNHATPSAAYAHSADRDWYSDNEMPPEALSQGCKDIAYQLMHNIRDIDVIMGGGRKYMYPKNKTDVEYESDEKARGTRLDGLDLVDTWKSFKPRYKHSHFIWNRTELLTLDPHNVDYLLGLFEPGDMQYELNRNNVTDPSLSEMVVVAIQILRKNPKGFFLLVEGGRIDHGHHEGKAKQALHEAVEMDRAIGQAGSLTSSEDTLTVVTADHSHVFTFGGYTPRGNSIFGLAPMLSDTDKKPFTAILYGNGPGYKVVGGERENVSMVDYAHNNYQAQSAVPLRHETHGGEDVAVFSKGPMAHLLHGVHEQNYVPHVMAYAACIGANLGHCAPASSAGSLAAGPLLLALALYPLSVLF
TNAP act hi DEA – activators of human TNAP at high phosphate acceptor concentration; P05186; purified TNAP, CDP-star luminescence, 1 M DEA, 30 min; active compounds read high; 0 = EDTA background, 1 = DMSO-only activity; activation factor at 20 µM; 200,000 tested, under 10 active; AID 1136;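 active = activation factor at least 2 at 20 µM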
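Control set: EDTA negative control, DMSO positive control / Assay system: human TNAP / Quantity: TNAP 1/800 final / Evaluation: TNAP activation factor scaled between EDTA and DMSO control wells / Measured by: luminescent substrate turnover signal / Compound dosing: one dose, 20 µM / Times: 30 min enzyme reaction at room temperature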
TNAP inh hiacc – blocks human TNAP under high phosphate acceptor concentration; P05186; 200,000 compounds, 0.03% hits; purified TNAP, CDP-star luminescence, 1 M DEA; inhibition, % at 20 µM;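 active = over 50% inhibition of tissue-nonspecific alkaline phosphatase at 20 µM in the single-dose screen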
Each line names hits and unclear results; the compound was inactive in the other large screens. Rows were chosen to be rich in hits. Some 0.28% of all compounds tested hit in one or more screens of this group.

Cc1ccc(-c2nc(SCC(=O)c3c(N)n(C)c(=O)n(C)c3=O)n[nH]2)cc1	TNAP inh no acc 88
COc1ccc(C(=O)NCC(=O)OCC(=O)Nc2cccc(S(=O)(=O)N3CCCC3)c2)cc1	none (no result: TNAP inh no acc, TNAP act hi DEA, TNAP inh hiacc)
COc1cc(/C=N/NC(=O)c2cc(-c3cccn3C)n[nH]2)cc(OC)c1OC	TNAP inh no acc 91 (no result: Calb biofilm kill)
Oc1ccccc1OCc1nc2ccccc2s1	none (no result: Calb biofilm kill)
O=C(N/N=C/c1ccccc1C(=O)O)c1cc(-c2ccc3c4c(cccc24)CC3)n[nH]1	TNAP inh no acc 74
COC(=O)c1ccc(CSc2n[nH]c(-c3ccccc3)n2)o1	TNAP inh no acc 70
O=C(c1ccco1)N1CCN(Cc2cn[nH]c2-c2ccc(F)cc2F)CC1	TNAP inh no acc 78
CN(CC(=O)Nc1ccc(N2CCOCC2)cc1)CC(=O)Nc1ccccc1C#N	TNAP inh no acc 50
COc1ccc(-c2[nH]ncc2CN2CCN(C(=O)c3ccco3)CC2)cc1F	none
COc1ccc(/C=C(/C(=O)c2ccc(Cl)cc2Cl)n2cncn2)cc1	none (no result: Calb biofilm kill)
O=C(CSc1nccc(=O)[nH]1)N1CCN(c2ccccc2)CC1	none
O=c1cc(-c2ccc(O)c(O)c2)oc2c(C3O[C@H](CO)[C@@H](O)[C@H](O)[C@H]3O)c(O)cc(O)c12 (some centres undefined)	TNAP inh no acc 53
COc1ccc(-c2[nH]ncc2CN2CCC(C(=O)N3CCOCC3)CC2)c(F)c1	TNAP inh no acc 68
Cc1cccc(Nc2nc(NCCCN3CCOCC3)nc(N)c2[N+](=O)[O-])c1	none
CC(C)(C)c1nc2ccccc2c2nnc(SCC(=O)Nc3nccs3)n12	none (no result: Calb biofilm kill)
c1ccc(Cn2nnc3c(NCC4CCCO4)ncnc32)cc1 (centres undefined)	none (no result: Calb biofilm kill)
N#CC1=C(N)Oc2n[nH]c(-c3cccs3)c2C1C1C=CCCC1 (centres undefined)	TNAP inh no acc 54 (no result: Calb biofilm kill)
COc1ccc(-c2[nH]ncc2CN(C)C(C)c2ccon2)c(OC)c1 (centres undefined)	none
CN1CCN(Cc2cn[nH]c2-c2ccc(F)cc2F)[C@@H](c2ccccc2)C1	none
Nc1cc(=O)[nH]c(SCc2csc(-c3ccccc3)n2)n1	none
O=C(CSc1n[nH]c(-c2ccccc2)n1)c1ccccc1	TNAP inh no acc 56 (no result: Calb biofilm kill)
Cc1ccc(C2NCCS2)cc1 (centres undefined)	TNAP inh no acc 63
CN=c1scc(-c2c[nH]c3ccccc23)n1C	none
Cc1nonc1N1CCN(Cc2cn[nH]c2-c2ccc(F)cc2F)CC1	TNAP inh no acc 60
CC1(C)CC(C(CC(=O)N2CCCC2)Cc2ccccc2)CCO1 (centres undefined)	none (no result: TNAP inh no acc, TNAP act hi DEA, TNAP inh hiacc)
Cc1cc(/C=C2\SC(=Nc3ccccc3)NC2=O)c(C)n1-c1ccc(S(N)(=O)=O)cc1	none (no result: Calb biofilm kill)
COCC(=O)Nc1ccc(C(=O)Nc2ccccc2Cl)cc1	none
Cc1sc2ncn(CC(=O)NCC3COc4ccccc4O3)c(=O)c2c1S(=O)(=O)N1CCCCC1 (centres undefined)	none
COc1ccc(-c2[nH]ncc2CN2C[C@@H]3CCC[C@H]2C3)c(F)c1	TNAP inh no acc 76
CN(C)c1nc(N)nc(CSc2n[nH]c(-c3ccccc3)n2)n1	TNAP inh no acc 68 (no result: Calb biofilm kill)
CCOC(=O)c1sc(NC(=O)CSc2nc(C)cc(C)n2)c(C#N)c1C	none (no result: Calb biofilm kill)
COC(=O)c1ccccc1NC(=O)CSc1n[nH]c(-c2cccnc2)n1	TNAP inh no acc 69
COc1ccc(-c2[nH]ncc2CN(CCO)Cc2cccs2)c(F)c1	TNAP inh no acc 69
